Assay results: ChEMBL document CHEMBL1165965, “Synthesis and structure-activity relationships of 1,2,3,4-tetrahydropyrido[2,3-b]pyrazines as potent and selective inhibitors of the anaplastic lymphoma kinase” (Bioorg Med Chem, 2010)

Columns and labels:
[1] = target: Receptor tyrosine-protein kinase erbB-2 (Homo sapiens) (UniProt P04626); assay: Inhibition of ERBB2 at 1 uM
Summary of the method: (§1)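 Single-concentration screen using Ambit Bioscience KINOMEscan technology across a panel of 250–400 kinases. Per-kinase inhibition from this screen was summarized as S(90), the fraction of kinases inhibited by more than 90%.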

[2] = target: T1, Ephrin type-A receptor 1 (Homo sapiens) (UniProt P21709); assay: Inhibition of EPHA1 at 1 uM; summary of the method: as §1
T1 sequence (whole entry): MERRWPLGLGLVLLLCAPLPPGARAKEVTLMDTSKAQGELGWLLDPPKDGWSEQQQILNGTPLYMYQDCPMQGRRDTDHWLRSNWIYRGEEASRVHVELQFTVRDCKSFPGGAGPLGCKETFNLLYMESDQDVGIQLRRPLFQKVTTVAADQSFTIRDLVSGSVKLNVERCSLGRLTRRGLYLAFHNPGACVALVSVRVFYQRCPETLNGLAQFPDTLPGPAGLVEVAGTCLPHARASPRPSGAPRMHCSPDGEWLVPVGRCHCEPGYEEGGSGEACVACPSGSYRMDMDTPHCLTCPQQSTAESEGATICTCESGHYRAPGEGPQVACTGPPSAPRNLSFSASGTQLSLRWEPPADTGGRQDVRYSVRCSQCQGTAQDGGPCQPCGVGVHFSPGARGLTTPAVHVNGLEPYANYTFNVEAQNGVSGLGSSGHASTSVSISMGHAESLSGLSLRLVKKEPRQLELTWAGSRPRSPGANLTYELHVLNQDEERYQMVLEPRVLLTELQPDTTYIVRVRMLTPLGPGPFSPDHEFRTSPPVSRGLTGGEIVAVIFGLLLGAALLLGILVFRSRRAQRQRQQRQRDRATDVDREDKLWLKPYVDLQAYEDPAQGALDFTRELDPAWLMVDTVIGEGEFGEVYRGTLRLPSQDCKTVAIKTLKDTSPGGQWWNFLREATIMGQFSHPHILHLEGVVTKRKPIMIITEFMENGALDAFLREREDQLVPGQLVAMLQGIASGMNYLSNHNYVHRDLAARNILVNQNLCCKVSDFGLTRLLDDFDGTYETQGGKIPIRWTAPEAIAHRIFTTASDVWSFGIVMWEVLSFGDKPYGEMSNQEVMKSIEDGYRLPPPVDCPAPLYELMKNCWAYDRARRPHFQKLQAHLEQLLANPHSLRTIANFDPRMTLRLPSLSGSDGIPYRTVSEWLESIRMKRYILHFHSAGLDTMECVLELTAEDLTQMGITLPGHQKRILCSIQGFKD

[3] = tested on: Epidermal growth factor receptor (Homo sapiens), P00533 [L861Q]; assay: Inhibition of EGFR L861Q mutant at 1 uM; assay type: protein assay; summary of the method: as §1
[4] = target: T2, Cyclin-dependent kinase-like 5 (Homo sapiens) (UniProt O76039); assay: Inhibition of CDKL5 at 1 uM
T2 sequence (whole entry): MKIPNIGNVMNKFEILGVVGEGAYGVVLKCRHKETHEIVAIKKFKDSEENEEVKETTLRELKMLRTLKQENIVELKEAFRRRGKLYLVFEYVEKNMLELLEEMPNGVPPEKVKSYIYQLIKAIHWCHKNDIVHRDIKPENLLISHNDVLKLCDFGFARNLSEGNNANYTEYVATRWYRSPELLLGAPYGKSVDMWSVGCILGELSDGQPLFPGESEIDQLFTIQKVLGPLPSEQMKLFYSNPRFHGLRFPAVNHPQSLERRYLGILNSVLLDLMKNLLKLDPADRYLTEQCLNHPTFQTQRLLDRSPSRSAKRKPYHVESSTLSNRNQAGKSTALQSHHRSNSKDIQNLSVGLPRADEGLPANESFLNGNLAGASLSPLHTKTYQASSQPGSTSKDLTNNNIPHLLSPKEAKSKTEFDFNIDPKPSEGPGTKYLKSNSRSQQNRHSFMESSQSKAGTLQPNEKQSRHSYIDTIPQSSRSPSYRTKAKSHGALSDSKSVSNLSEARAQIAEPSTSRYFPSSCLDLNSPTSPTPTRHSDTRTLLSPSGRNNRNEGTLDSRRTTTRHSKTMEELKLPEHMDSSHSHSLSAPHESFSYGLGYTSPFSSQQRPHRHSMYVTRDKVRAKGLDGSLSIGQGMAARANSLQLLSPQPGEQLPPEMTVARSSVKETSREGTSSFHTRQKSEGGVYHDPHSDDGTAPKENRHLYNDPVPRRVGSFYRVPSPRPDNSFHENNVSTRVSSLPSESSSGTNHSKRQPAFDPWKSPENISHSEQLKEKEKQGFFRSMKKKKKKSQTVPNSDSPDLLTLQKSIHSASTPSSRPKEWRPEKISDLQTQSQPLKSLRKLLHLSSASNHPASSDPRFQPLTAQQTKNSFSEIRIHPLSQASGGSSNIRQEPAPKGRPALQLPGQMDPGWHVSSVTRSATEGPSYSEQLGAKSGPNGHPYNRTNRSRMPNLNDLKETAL

[5] = target: Serine/threonine-protein kinase SIK1 (Homo sapiens) (UniProt P57059); assay: Inhibition of SIK at 1 uM
[6] = target: Proto-oncogene tyrosine-protein kinase ROS (Homo sapiens) (UniProt P08922); assay: Inhibition of ROS1 at 1 uM
Summary of the method: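 Single-concentration screen on the Ambit KINOMEscan platform, run against a panel of 250–400 kinases. Per-kinase inhibition was also summarized as S(90), the fraction of kinases inhibited by more than 90%.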

[7] = target: Wee1-like protein kinase (Homo sapiens) (UniProt P30291); assay: Inhibition of WEE1 at 1 uM
[8] = target: Cyclin-dependent kinase 19 (Homo sapiens) (UniProt Q9BWU1); assay: Inhibition of CDK11 at 1 uM
Sequence of Cyclin-dependent kinase 19 (Homo sapiens) (Q9BWU1 whole entry): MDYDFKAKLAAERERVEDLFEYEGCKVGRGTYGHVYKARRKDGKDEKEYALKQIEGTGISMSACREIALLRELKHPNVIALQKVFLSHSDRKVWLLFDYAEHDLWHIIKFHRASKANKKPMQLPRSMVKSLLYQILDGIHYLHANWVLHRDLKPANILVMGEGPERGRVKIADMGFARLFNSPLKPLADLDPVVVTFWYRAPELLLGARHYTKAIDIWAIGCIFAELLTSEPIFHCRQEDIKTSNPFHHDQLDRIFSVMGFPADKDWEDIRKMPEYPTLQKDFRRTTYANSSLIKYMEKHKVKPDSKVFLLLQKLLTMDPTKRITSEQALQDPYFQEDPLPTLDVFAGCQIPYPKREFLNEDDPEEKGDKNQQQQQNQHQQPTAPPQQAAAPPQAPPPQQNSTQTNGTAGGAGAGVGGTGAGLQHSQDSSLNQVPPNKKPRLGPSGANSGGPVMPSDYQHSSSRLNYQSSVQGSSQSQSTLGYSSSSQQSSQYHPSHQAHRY

Sequence of Serine/threonine-protein kinase SIK1 (Homo sapiens) (P57059 whole entry): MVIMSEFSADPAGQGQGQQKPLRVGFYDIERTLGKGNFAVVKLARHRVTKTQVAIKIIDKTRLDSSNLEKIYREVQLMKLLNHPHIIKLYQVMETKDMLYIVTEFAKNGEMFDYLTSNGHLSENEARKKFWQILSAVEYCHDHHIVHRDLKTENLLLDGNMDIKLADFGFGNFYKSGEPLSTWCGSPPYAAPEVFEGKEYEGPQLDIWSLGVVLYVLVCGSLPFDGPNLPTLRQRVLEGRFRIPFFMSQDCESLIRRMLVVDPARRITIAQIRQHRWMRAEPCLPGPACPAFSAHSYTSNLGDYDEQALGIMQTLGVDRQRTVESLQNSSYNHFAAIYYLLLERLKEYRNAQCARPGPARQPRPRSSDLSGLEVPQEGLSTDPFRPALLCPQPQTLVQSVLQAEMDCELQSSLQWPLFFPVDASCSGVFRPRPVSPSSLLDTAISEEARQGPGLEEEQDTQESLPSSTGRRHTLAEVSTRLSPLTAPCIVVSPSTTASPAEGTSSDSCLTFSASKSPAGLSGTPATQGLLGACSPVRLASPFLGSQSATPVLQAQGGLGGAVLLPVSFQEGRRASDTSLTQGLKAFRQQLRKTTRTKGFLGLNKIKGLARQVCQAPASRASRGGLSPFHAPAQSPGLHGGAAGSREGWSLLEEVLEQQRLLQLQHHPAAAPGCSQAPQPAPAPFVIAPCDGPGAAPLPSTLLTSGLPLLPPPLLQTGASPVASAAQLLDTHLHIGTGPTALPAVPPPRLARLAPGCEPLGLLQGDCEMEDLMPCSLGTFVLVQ
Sequence of Epidermal growth factor receptor (Homo sapiens), P00533 [L861Q] (P00533 whole entry L861Q): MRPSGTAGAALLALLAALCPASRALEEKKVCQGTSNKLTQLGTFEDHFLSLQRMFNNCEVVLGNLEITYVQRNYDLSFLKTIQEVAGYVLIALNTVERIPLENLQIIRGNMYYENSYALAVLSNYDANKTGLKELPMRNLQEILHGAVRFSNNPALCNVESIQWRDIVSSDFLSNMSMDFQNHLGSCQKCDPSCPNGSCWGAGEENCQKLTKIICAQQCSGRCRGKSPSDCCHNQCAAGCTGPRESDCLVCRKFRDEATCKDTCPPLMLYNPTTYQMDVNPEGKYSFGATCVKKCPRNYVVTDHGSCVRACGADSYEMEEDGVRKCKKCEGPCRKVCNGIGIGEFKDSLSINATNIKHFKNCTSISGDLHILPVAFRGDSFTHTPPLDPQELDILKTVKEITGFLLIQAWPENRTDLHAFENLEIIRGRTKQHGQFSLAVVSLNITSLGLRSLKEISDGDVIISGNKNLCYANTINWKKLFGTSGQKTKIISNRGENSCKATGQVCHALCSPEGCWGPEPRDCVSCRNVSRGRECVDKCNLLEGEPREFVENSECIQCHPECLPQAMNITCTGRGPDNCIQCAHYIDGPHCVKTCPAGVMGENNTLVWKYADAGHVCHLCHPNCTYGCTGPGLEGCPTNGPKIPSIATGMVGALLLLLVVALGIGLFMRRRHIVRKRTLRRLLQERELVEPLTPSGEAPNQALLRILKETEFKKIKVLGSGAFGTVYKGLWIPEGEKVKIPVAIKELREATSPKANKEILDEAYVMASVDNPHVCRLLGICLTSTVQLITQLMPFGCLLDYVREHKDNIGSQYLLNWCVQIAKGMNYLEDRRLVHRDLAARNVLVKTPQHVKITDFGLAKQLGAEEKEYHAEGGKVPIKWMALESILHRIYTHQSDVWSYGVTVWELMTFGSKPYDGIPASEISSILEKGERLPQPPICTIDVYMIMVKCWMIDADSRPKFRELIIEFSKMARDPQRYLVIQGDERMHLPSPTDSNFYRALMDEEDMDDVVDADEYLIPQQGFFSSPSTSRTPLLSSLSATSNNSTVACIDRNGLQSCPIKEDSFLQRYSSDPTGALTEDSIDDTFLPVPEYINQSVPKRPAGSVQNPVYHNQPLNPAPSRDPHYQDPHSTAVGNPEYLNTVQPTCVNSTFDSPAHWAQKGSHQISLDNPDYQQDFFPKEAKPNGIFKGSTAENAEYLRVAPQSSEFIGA
Sequence of Wee1-like protein kinase (Homo sapiens) (P30291 whole entry, looked up): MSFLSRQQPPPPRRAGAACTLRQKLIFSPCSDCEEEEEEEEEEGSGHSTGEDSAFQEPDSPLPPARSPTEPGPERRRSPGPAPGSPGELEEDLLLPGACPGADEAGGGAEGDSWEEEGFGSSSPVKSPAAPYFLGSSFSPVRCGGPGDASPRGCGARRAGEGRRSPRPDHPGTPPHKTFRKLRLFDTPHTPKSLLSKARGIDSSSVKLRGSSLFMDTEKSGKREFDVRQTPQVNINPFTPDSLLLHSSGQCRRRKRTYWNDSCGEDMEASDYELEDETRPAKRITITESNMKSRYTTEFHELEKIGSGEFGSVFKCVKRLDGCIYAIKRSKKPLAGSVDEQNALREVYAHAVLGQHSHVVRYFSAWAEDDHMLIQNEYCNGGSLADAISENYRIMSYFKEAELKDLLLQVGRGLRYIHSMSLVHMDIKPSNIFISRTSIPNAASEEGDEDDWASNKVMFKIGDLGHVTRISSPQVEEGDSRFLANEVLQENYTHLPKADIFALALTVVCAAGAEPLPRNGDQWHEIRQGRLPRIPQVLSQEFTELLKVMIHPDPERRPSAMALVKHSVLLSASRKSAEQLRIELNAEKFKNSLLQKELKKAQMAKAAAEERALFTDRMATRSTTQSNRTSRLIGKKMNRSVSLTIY
Sequence of Receptor tyrosine-protein kinase erbB-2 (Homo sapiens) (P04626 whole entry): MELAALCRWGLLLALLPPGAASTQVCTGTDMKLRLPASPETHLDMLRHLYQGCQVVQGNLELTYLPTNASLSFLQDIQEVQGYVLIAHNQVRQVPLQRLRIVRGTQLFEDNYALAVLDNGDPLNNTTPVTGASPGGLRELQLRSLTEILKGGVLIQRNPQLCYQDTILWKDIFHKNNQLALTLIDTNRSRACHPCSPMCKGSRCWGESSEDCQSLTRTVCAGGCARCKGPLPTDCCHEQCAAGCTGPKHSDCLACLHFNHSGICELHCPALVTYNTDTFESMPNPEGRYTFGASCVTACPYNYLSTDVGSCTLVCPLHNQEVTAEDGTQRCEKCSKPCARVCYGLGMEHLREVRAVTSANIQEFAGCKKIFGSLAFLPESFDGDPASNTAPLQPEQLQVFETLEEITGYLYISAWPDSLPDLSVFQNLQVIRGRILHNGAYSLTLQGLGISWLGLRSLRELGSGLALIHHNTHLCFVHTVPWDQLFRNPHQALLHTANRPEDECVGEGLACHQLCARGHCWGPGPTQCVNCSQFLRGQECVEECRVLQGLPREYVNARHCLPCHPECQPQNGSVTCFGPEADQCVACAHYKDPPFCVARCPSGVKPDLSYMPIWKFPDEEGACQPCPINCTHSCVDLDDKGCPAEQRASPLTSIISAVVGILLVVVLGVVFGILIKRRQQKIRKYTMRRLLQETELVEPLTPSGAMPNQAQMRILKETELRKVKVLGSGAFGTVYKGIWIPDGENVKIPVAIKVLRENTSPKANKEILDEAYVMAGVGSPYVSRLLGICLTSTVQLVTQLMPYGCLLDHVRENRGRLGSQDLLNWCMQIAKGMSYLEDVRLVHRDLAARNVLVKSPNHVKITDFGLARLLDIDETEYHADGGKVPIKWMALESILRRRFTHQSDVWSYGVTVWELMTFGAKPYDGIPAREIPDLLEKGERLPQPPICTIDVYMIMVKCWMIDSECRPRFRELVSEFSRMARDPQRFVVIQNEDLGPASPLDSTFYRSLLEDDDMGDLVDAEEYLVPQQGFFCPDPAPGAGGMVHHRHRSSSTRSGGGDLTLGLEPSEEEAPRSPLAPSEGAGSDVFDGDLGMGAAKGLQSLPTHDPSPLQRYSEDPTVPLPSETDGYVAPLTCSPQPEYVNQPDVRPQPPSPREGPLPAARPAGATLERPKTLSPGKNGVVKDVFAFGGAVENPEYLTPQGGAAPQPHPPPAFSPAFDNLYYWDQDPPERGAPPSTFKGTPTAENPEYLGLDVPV

SMILES | inhibition [1] [%] | inhibition [2] [%] | inhibition [3] [%] | inhibition [4] [%] | inhibition [5] [%] | inhibition [6] [%] | inhibition [7] [%] | inhibition [8] [%]
CN1CCN(c2ccc(-c3cnc4c(c3)N(Cc3cc(Cl)ccc3Cl)CCN4)cn2)CC1 | < 50 | < 50 | < 50 | < 50 | < 50 | < 50 | < 50 | < 50
CN1CCN(c2ccc(-c3cnc4c(c3)N(Cc3cc(Cl)ccc3C(F)(F)F)CCN4)cn2)CC1 | < 50 | < 50 | < 50 | < 50 | < 50 | 72 | < 50 | < 50
CN1CCN(c2ccc(-c3cnc4c(c3)N(Cc3c(F)ccc(F)c3Cl)CCN4)cn2)CC1 | < 50 | < 50 | < 50 | < 50 | < 50 | 73 | < 50 | < 50
O=C(c1ccc(-c2cnc3c(c2)N(Cc2cc(Cl)ccc2C(F)(F)F)CCN3)cc1)N1CCC(N2CCCC2)CC1 | < 50 | 81 | < 50 | – | 81.6 | 80.7 | – | –
COC1CCN(C(=O)c2ccc(-c3cnc4c(c3)N(Cc3cc(Cl)ccc3C(F)(F)F)CCN4)cc2)CC1 | < 50 | < 50 | < 50 | – | < 50 | 78.2 | – | –
FC(F)(F)c1ccc(Cl)cc1CN1CCNc2ncc(-c3ccnc(N4CCNCC4)c3)cc21 | < 50 | < 50 | < 50 | < 50 | < 50 | 92 | < 50 | < 50
CN1CCN(c2ccc(-c3cnc4c(c3)N(Cc3cc(F)ccc3F)CCN4)cn2)CC1 | < 50 | 62.1 | < 50 | < 50 | < 50 | 67.5 | < 50 | < 50
O=C(c1ccc(-c2cnc3c(c2)N(Cc2cc(Cl)ccc2C(F)(F)F)CCN3)cc1)N1CCCCC1 | < 50 | < 50 | < 50 | – | < 50 | < 50 | – | –
CC(=O)N1CCN(c2cc(-c3cnc4c(c3)N(Cc3cc(Cl)ccc3C(F)(F)F)CCN4)ccn2)CC1 | < 50 | < 50 | < 50 | < 50 | < 50 | 79 | < 50 | < 50
O=C(O)c1ccc(-c2cnc3c(c2)N(Cc2cc(Cl)ccc2C(F)(F)F)CCN3)cc1 | < 50 | < 50 | < 50 | – | < 50 | 66.7 | – | –
